Screens deposited in PubChem by The Scripps Research Institute Molecular Screening Center.
rCAG RNA binder: molecules binding r(CAG) RNA repeats | r(CAG) RNA repeat, TO-PRO-1 dye displacement fluorescence | inhibition, % at 3 µM | 370,000 compounds, 1.3% hits;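 active = inhibition above the plate cutoff, the mean of all test compounds on that plate plus 3 SD, cut at about 35% in these data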;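 note: higher means more dye released from RNA so lower well fluorescence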
PRMT1 FP inh: inhibitors of human PRMT1; recombinant PRMT1, activity-based probe fluorescence polarization; inhibition, % at 2.79 µM; 370,000 compounds, 1.3% hits;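 active = inhibition above about 21% made by adding two undisclosed values, limit read from the data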
TCR-CD3 inh: human TCR-CD3 binding inhibition; TAMRA-labeled TCR probe fluorescence, biochemical; inhibition, % at 9.4 µM; 360,000 compounds, 0.37% hits; AID 651800; in the data active = inhibition above about 19%;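 note: recombinant mutant TCR 2C K166C tagged with TAMRA read by polarization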
ABHD4 inh: ABHD4 (mouse) inhibition, primary FP screen; Q8VD66; purified mABHD4, FP-Rh probe fluorescence polarization; inhibition, % at 8.92 µM; 370,000 compounds, 0.54% hits;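 active = inhibition exceeding the mean over every tested compound plus 3 SD, cut at about 30% in these data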
Target sequence (Q8VD66 whole entry, looked up): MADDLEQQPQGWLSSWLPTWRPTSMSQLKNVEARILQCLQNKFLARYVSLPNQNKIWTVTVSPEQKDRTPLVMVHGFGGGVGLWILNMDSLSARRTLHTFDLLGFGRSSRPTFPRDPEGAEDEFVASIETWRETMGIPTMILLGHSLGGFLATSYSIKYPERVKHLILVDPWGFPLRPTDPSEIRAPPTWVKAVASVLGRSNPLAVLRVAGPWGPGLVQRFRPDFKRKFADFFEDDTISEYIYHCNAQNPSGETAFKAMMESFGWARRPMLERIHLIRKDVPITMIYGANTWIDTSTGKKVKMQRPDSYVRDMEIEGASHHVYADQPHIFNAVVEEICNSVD
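system = mouse ABHD4 enzyme, wild type | medium = HEPES pH 7.0, NaCl, Pluronic buffer | also added = FP-Rh probe | incubation = Enzyme–compound pre-incubation 45 min, then probe 60 min, both 25 °C | technique = fluorescence polarization, excitation 525 nm, emission 598 nm, BODIPY TMR filters | controls = S159A mutant high control, sample median low control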
SIAE inh: blocks human sialic acid acetylesterase; SIAE FP-Rh probe binding, fluorescence polarization; 370,000 compounds, 0.69% hits; AID 1053197; Q9HAT2; inhibition, % at 9.66 µM;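 active = inhibition above a cutoff: mean of compounds within the control limits plus 3 SD of those, cut at about 17% in these data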
PRMT1 confirm: confirmation of human PRMT1 inhibitors; 3,300 compounds, 42% hits; shares compounds with PRMT1 FP inh; inhibition, % at 2.79 µM; recombinant His-PRMT1, activity-based probe fluorescence polarization;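 active = mean inhibition across replicates above the hit cutoff derived for the earlier primary screen, cut at about 22% in these data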
A number is an active result; . = inactive; / = not tested or not shown. Sampled rows, rich in hits. Any-hit rate of the full collection: about 3.3%.

SMILES	rCAG RNA binder	PRMT1 FP inh	TCR-CD3 inh	ABHD4 inh	SIAE inh	PRMT1 confirm
CC(=O)Nc1ccc(S(=O)(=O)N[C@@H](C)C(=O)N2CCN(c3ccccn3)CC2)cc1	.	38	.	.	.	23
Cc1ccc2cc(CN(Cc3ccc4c(c3)OCO4)Cc3nnnn3Cc3ccco3)c(=O)[nH]c2c1C	.	60.5	.	.	.	.
Cc1cc(C)c(NC(=S)N(CCN(C)C)Cc2cccs2)c(C)c1	.	.	.	.	.	/
O=C1CS/C(=C/C(=O)c2ccccc2)N1	.	.	.	.	.	/
COCCCNC(=O)C[C@H]1C[C@@]2(C(=O)OC)C(=C[C@H](C(C)C)O[C@@H]2C2CC2)N(Cc2ccco2)C1=O	.	.	/	.	.	/
COc1ccc2c(c1)CC/C(=C\c1ccc(C)o1)C2=O	.	39	.	.	.	.
COc1cc(C)c(NC(=O)C(=S)NCCc2ccccc2)cc1C	.	30.7	.	.	.	38.5
CCN(CC)C(=O)O[C@H]1CC[C@@]23CCCN2C(=O)CCC[C@H]3C1	/	.	/	.	.	/
FC(F)(F)c1ccccc1NC(=S)OCCN1CCCC12CCC(c1ccccc1)CC2 (stereo unspecified)	/	41.7	/	.	.	24.7
O=[N+]([O-])c1ccc(N=Cc2sc3ccccc3c2O)cc1	.	49	.	.	.	.
CCOC(=O)C1=C(C)N=c2s/c(=C\c3cccn3C)c(=O)n2C1c1cccc(OC)c1OC (stereo unspecified)	.	.	.	.	.	/
CN=c1scc(C)n1/N=C/c1cc(Br)c(O)c(Br)c1	.	.	.	.	.	/
N#Cc1cc2c([nH]c1=S)CCCCCC2	.	25.7	.	.	.	.
CC(=O)N=c1sc2ccccc2n1C	.	.	.	.	.	/
N#CCn1c(Cc2ccccc2)nc2ccccc2c1=O	.	.	.	.	.	/
O=C1CCC(CNc2ccccc2)N1c1ccccc1 (stereo unspecified)	/	.	/	.	.	/
COc1ccc(O)c(C(=O)c2cnn(-c3ccccn3)c2)c1	.	.	.	.	.	/
COc1cc2cc(CN(Cc3nnnn3Cc3ccco3)C3CCCCC3)c(=O)[nH]c2cc1OC	.	29.2	.	.	.	.
CCCN1CCS(=O)(=O)N(Cc2cn(Cc3ccc(Cl)cc3)nn2)C(C(=O)OC)C1 (stereo unspecified)	.	.	/	.	.	/
COC(=O)c1ccccc1SC(CC(=O)c1ccccc1)c1ccc(F)cc1 (stereo unspecified)	.	43	.	.	.	48
COc1ccc(C2c3sc(=O)[nH]c3SC3C4CCC(C4)C23)cc1OC (stereo unspecified)	.	.	.	.	.	/
Nc1ccc(CNC(=O)OCC2c3ccccc3-c3ccccc32)cc1	.	.	.	.	.	/
Cc1ccccc1OCC(=O)NN1C(=O)C2C3C=CC(O3)C2C1=O (stereo unspecified)	.	.	.	.	.	/
O=C(Cc1ccc(S(=O)(=O)N2CCOCC2)s1)Nc1nc2c(s1)CCCC2	.	29	.	.	.	.
COc1ccc(NC2CC(=O)N(C(C)C)C2=O)cc1 (stereo unspecified)	.	.	.	.	.	/
SMILES	rCAG RNA binder	PRMT1 FP inh	TCR-CD3 inh	ABHD4 inh	SIAE inh	PRMT1 confirm
FC(F)(F)c1ccccc1Cc1c(-c2ccco2)nc2ccc(Cl)cn12	.	35	.	.	.	.
CN1CC=C2C(C#N)=C(N)C(C#N)(C#N)C(Cc3ccccc3)C2C1 (stereo unspecified)	.	45	.	.	.	.
Cc1ccc(/C=C/C(=O)OCC(=O)N(C)c2c(N)n(Cc3ccccc3)c(=O)[nH]c2=O)o1	.	44	.	.	.	.
CC(C)N1CC=C2C(C#N)=C(N)C(C#N)(C#N)C(c3ccccc3)C2C1 (stereo unspecified)	.	37	.	.	.	33
COc1cccc(/C=N/N2C(=O)CSC2=S)c1O	.	38	.	.	.	53
CC(=O)Nc1ccc(C2=NNC(=Nc3ccc(S(=O)(=O)N4CCOCC4)cc3)SC2)cc1	.	60.1	.	.	.	85.7
Cc1ccc(-n2c(COc3ccccc3)nnc2SCC(=O)Nc2ccccc2-c2ccccc2)cc1	.	.	/	.	.	/
Cc1cc(NC(=O)/C=C\C(=O)O)c([N+](=O)[O-])cc1C	.	47	.	.	.	.
C[C@H](CO)N1C[C@H](C)[C@@H](CN(C)C(=O)Nc2ccc3c(c2)OCCO3)OCc2cn(nn2)CCCC1=O	.	.	.	.	.	/
CC(=O)Nc1ccc2c(=O)n(-c3ccccc3)sc2c1	.	86	.	.	.	91
